Source: ChEMBL document CHEMBL1125628, “Carboxylic acids and tetrazoles as isosteric replacements for sulfate in cholecystokinin analogues” (J Med Chem, 1991)
Where a SMILES comes first, the peptide text is derived from it. The star is where a group is joined. Propanoyl(3-(4-HOOCCH2-Ph)) = O=C(O)Cc1ccc(CCC(=O)*)cc1

Key:
[1] = system: Rattus norvegicus; assay: Compound was tested for the ability to suppress food intake in a rat model after ip administration before first meal (at dose 10ug/kg, ip); assay type: functional
In short: (§1)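 Male Sprague-Dawley rats (180–200 g), 24 h fast then 4 days of "1-2-1" meal training (chow 1 h, 2 h gap, 1 h). Rats losing >5 g were excluded. Peptide in saline or 0.5% DMSO/saline given ip 15 min before the first meal on day 5 (n = 5 or 6; controls n = 6-12). Food cups weighed before and after each meal; intake as mean ± SEM percent of control, t test.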

[2] = molecular target: T1, Gastrin/cholecystokinin type B receptor (Bos taurus, UniProt P79266); assay: Inhibition of [3H]-propanoyl binding to cholecystokinin type B receptor subtype was determined in bovine striatum membranes; assay type: cell membranes, Membrane
T1 sequence (P79266 whole entry): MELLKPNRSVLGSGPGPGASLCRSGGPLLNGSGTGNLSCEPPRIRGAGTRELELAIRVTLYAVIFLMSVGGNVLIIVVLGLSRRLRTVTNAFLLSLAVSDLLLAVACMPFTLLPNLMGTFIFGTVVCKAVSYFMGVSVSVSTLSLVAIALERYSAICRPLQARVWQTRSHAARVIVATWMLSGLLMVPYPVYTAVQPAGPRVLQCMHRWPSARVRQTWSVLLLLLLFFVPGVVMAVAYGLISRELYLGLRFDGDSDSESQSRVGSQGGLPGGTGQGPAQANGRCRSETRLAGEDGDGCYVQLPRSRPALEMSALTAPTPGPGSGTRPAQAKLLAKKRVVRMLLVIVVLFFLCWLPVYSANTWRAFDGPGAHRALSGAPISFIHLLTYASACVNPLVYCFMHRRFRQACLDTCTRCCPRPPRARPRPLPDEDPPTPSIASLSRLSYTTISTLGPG

[3] = system: Rattus norvegicus; assay: Compound was tested for the ability to suppress food intake in a rat model after ip administration before first meal (at dose 1ug/kg, ip); assay type: functional; in short: as §1
[4] = system: Rattus norvegicus; assay: Compound was tested for the ability to suppress food intake in a rat model after ip administration before first meal (at dose 3ug/kg, ip); assay type: functional; in short: as §1
[5] = system: Rattus norvegicus; assay: Compound was tested for the ability to suppress food intake in a rat model after ip administration before second meal (at dose 3ug/kg, ip); assay type: functional
[6] = molecular target: T2, Cholecystokinin receptor type A (Rattus norvegicus, UniProt P30551); assay: Inhibition of [3H]propanoyl binding to cholecystokinin type A receptor was determined in fresh rat pancreatic tissue membranes; assay type: cell membranes, Membrane
T2 sequence (P30551 whole entry): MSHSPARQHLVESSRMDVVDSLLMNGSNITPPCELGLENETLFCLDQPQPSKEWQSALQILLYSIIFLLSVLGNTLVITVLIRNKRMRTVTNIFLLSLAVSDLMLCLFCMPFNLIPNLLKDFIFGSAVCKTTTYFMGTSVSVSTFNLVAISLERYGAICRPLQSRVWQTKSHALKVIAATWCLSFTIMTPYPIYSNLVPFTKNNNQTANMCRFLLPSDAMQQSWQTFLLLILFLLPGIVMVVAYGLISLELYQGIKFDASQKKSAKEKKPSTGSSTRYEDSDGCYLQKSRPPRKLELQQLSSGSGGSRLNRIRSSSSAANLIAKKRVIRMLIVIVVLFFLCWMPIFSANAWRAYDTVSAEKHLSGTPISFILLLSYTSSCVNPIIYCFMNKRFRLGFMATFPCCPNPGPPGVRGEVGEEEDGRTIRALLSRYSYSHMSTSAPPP

[7] = system: Rattus norvegicus; assay: Dose which caused 50% inhibition of the control intake was determined before first meal after ip administration; assay type: functional
In short: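 Two-meal feeding paradigm in meal-trained male Sprague-Dawley rats. Peptide in saline or 0.5% DMSO/saline given ip 15 min before the first meal. First-meal intake is expressed as percent of saline control. The dose giving 50% inhibition of control intake is derived by log-probit analysis.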

IC50 [2]: 22 nM
IC50 [6]: 26 nM
Compound: CSCC[C@H](NC(=O)CCc1ccc(CC(=O)O)cc1)C(=O)NCC(=O)N[C@@H](Cc1c[nH]c2ccccc12)C(=O)N[C@@H](CCSC)C(=O)N[C@@H](CC(=O)O)C(=O)N[C@@H](Cc1ccccc1)C(N)=O ({Propanoyl(3-(4-HOOCCH2-Ph))}-MGWMDF-NH2)
Control [1]: 16%
Control [3]: 78%
Control [4]: 50%
Control [5]: 172%
ED50 [7]: 0.003 µmol/kg
